Tests used:
Hs-spastin-N386C = experiment: Steady-state ATPase activity, NADH-coupled assay, Hs-spastin N386C; type: biochemical, human; conditions: 1 mM MgATP
Hs-FIGL1 = target: T1, Hs-FIGL1 (Homo sapiens, UniProt Q6PIW4); experiment: Steady-state ATPase activity, NADH-coupled assay, Hs-FIGL1; type: biochemical; conditions: 10 µM, 0.5 mM MgATP, n = 3
T1 sequence (Q6PIW4 288-674): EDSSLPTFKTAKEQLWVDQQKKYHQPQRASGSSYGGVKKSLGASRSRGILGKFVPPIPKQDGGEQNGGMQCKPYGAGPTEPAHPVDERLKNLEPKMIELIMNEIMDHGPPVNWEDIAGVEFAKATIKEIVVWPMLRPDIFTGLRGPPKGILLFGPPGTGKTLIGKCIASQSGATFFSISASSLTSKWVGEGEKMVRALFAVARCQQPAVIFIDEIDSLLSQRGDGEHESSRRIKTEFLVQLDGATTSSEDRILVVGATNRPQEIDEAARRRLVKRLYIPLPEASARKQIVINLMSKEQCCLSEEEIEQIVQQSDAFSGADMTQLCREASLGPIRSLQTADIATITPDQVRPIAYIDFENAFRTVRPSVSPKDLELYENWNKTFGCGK
In short: (§1)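 Recombinant AAA protein constructs assayed by steady-state ATPase with NADH-coupled read-out at 0.5 mM MgATP, with test compound at 2 µM or 10 µM. Activity is reported as percent of steady-state ATPase activity, average ± s.d., n = 3.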

Mm-VCP = Mm-VCP (Mus musculus, UniProt Q01853, I206V); experiment: Steady-state ATPase activity, NADH-coupled assay, Mm-VCP; type: biochemical; conditions: 10 µM, 0.5 mM MgATP, n = 3
Chain of Mm-VCP (Q01853 whole entry I206V): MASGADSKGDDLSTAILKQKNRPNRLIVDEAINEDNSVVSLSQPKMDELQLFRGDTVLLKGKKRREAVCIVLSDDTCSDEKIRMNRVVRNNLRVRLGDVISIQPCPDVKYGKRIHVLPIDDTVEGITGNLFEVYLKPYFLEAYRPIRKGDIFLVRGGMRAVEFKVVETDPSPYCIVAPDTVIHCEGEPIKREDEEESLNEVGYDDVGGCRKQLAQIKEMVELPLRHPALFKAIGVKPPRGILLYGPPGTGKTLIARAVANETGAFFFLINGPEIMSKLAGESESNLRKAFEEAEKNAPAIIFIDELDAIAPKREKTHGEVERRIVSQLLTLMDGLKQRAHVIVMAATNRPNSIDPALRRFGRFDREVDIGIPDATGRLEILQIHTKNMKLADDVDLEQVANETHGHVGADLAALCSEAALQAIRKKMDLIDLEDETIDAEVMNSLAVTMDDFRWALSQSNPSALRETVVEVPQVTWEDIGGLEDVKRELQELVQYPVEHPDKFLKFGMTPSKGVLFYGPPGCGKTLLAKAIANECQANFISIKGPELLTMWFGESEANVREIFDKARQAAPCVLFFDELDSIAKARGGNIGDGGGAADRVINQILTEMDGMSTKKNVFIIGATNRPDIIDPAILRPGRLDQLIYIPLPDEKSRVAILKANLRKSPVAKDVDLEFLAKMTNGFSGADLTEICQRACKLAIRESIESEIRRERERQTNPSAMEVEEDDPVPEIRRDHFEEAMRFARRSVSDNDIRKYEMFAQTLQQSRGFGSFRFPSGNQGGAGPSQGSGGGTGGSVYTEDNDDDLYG
In short: as §1

Xl-katanin = Xl-katanin (Xenopus laevis, UniProt Q9PUL2); experiment: Steady-state ATPase activity, NADH-coupled assay, Xl-katanin; type: biochemical, X. laevis; conditions: 10 µM, 0.5 mM MgATP, n = 3
Chain of Xl-katanin (Q9PUL2 whole entry): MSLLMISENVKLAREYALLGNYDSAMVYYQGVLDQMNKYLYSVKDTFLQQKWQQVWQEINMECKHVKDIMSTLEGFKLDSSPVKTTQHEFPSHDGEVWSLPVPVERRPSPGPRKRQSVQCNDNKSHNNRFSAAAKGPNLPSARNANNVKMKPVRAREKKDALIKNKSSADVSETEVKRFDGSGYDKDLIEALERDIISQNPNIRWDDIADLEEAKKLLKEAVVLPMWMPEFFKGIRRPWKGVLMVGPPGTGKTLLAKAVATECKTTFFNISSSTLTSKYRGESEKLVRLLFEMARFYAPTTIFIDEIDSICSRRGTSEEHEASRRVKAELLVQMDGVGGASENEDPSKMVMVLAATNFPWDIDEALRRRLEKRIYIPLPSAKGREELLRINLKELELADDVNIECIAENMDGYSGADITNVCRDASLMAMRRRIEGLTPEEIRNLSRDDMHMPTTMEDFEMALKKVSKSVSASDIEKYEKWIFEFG
In short: as §1

Hs-PCH2 = target: T2, Hs-PCH2 (Homo sapiens, UniProt Q15645); experiment: Steady-state ATPase activity, NADH-coupled assay, Hs-PCH2; type: biochemical; conditions: 10 µM, 0.5 mM MgATP, n = 3
T2 sequence (Q15645 1-432): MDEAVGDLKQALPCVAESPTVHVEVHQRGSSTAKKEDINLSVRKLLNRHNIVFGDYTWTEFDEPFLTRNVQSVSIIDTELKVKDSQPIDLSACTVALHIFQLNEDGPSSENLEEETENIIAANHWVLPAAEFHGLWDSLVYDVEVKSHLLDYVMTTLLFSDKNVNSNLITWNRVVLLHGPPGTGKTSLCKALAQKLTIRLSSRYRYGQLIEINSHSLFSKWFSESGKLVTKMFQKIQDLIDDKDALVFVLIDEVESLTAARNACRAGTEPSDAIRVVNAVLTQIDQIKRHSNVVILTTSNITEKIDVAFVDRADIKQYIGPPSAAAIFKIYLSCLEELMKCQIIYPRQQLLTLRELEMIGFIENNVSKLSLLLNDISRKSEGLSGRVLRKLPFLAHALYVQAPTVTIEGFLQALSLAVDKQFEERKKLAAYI
In short: as §1

human VPS4B = target: T3, human VPS4B (Homo sapiens, UniProt O75351); experiment: Steady-state ATPase activity, NADH-coupled assay, VPS4B; type: biochemical; conditions: 1 mM MgATP, n = 3
T3 sequence (O75351 1-444): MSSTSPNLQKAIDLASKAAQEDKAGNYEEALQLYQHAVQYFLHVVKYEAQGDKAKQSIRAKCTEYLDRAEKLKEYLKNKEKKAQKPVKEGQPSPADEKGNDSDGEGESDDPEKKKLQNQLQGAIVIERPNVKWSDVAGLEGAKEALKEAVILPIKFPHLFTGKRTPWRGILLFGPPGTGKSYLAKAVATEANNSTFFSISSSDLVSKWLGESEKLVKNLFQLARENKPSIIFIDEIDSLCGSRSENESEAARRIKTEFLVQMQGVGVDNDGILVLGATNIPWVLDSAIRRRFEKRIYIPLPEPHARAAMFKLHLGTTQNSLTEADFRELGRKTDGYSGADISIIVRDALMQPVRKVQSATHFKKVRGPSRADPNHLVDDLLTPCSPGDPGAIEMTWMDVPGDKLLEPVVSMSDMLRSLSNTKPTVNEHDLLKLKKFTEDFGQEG

HeLa-WT cells [1] = experiment: Intercellular bridge analysis; type: cell-based, human; conditions: 10 µM, 4.5 hours
In short: (§2)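 Fixed HeLa Flp-In T-Rex lines expressing GFP-tagged spastin M87e4, either wildtype or N386C. Cells were exposed to 0.1% DMSO or 10 µM test compound for 4.5 h, then stained for acetylated tubulin to mark intercellular bridges and imaged by immunofluorescence. Read-out is the percent of cells with a bridge: >2500 cells per condition, average ± s.d., n = 3.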

HeLa-N386C cells [2] = experiment: Intercellular bridge analysis; type: cell-based, human; conditions: 10 µM, 4.5 hours, average ± s.d., n = 3
In short: as §2

HeLa-WT cells [3] = experiment: CellTiter-Glo cell viability assay; type: cell-based, human; conditions: 10 µM, 48 h
HeLa-WT cells [4] = experiment: Microtubule organization; type: cell-based, human; conditions: 10 µM, 4 hours
HeLa-N386C cells [5] = experiment: Live-cell imaging of GFP-spastin puncta in anaphase, HeLa-N386C; type: cell-based, human; conditions: 10 µM for 1 hour, 20 min after cleavage furrow ingression

CC(C)[C@@H]1CN(c2nc(Nc3cc(C(C)(C)C)[nH]n3)c3cc[nH]c3n2)CCN1 [spastazoline, (R)-N-(5-(tert-butyl)-1H-pyrazol-3-yl)-2-(3-isopropylpiperazin-1-yl)-7H-pyrrolo[2,3-d]pyrimidin-4-amine]
potency on Hs-spastin-N386C relative to wildtype (less potent) (Hs-spastin-N386C): > 100 fold
inhibition of Hs-FIGL1 ATPase activity (Hs-FIGL1): did not appreciably inhibit
inhibition of Mm-VCP ATPase activity (Mm-VCP): did not appreciably inhibit
inhibition of Xl-katanin ATPase activity (Xl-katanin): did not appreciably inhibit
inhibition of Hs-PCH2 ATPase activity (Hs-PCH2): did not appreciably inhibit
inhibition of ATPase activity of recombinant human VPS4 (human VPS4B): did not inhibit ATPase activity
increase in number of cells with intercellular bridges compared to DMSO control, HeLa-WT (HeLa-WT cells [1]): ~ 2 fold
percent of cells with an intercellular bridge, HeLa-WT (HeLa-WT cells [1]; average ± s.d., n = 3): 25.2 ± 1.4%
percent of cells with an intercellular bridge, HeLa-N386C (HeLa-N386C cells [2]): 13.6 ± 1.4%
viability of HeLa cells (HeLa-WT cells [3]): did not impact the viability
organization of microtubules (HeLa-WT cells [4]): did not result in overt changes in the organization of microtubules
increase in GFP-spastin dots in HeLa-N386C with respect to wildtype (HeLa-N386C cells [5]): 1.6 fold
number of GFP-spastin dots, HeLa-N386C (HeLa-N386C cells [5]; average ± s.e.m.): 8 ± 3
